Measurements from ChEMBL document CHEMBL4321823, “Benzyl Phenylsemicarbazides: A Chemistry-Driven Approach Leading to G Protein-Biased Dopamine D4 Receptor Agonists with High Subtype Selectivity” (J Med Chem, 2019).
Values belong to the molecule of their own block, whether it stands above or below them. Calls of active or inactive are those of the source. No cut-off for these calls is given here.

How the values were obtained:
[1] = biological target: T1, 5-hydroxytryptamine receptor 1A (Homo sapiens, UniProt P08908); experiment: Displacement of [3H] WAY100635 from 5HT1A receptor (unknown origin)
T1 sequence (P08908 whole entry): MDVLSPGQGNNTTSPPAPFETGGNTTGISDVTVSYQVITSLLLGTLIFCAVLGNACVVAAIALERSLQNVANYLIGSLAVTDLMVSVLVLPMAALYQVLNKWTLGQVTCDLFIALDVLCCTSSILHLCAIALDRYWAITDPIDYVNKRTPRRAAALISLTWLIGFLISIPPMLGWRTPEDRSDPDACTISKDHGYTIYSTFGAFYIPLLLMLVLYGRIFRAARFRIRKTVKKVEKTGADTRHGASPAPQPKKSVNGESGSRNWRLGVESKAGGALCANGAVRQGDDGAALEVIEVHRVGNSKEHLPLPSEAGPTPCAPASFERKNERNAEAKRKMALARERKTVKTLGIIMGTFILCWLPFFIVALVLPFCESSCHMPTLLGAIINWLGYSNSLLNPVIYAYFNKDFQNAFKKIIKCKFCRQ
Outline: (§1)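 Radioligand competition binding; Ki given as mean ± SD from two individual experiments, each run in triplicate.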

D(1B) dopamine receptor = D(1B) dopamine receptor (Homo sapiens, UniProt P21918); experiment: Displacement of [3H] SCH23390 from D5 receptor (unknown origin)
Chain of D(1B) dopamine receptor (P21918 whole entry): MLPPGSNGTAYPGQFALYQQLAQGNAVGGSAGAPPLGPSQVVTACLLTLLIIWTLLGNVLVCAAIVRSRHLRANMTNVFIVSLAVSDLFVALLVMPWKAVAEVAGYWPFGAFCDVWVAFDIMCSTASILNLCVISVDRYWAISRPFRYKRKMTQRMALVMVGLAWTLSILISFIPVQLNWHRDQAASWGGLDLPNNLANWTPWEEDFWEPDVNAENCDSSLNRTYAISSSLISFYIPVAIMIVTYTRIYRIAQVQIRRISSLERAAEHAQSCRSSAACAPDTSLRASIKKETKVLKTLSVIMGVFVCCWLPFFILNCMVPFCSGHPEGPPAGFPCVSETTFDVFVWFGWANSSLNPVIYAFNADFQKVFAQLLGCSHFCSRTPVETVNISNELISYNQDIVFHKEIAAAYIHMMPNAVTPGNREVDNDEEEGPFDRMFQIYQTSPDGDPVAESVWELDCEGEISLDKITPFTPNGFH

D(3) dopamine receptor = D(3) dopamine receptor (Homo sapiens, UniProt P35462); experiment: Displacement of [3H] Spiperone from human D3 receptor expressed in CHO cells by competitive radioligand binding assay; type: cell-based
Chain of D(3) dopamine receptor (P35462 whole entry): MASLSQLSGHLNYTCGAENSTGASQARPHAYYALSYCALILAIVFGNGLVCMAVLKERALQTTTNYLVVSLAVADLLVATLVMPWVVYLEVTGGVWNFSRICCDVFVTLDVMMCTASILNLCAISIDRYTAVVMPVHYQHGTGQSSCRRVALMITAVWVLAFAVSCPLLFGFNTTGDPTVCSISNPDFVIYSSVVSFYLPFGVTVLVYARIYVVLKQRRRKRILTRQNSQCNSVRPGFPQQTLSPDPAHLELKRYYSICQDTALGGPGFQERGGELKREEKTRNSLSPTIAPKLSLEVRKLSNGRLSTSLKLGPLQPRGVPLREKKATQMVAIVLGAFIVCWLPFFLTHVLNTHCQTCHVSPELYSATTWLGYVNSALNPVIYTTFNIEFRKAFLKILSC

[2] = biological target: T2, Muscarinic acetylcholine receptor M1 (Homo sapiens, UniProt P11229); experiment: Displacement of [3H] NMS from muscarinic M1 receptor (unknown origin); outline: as §1
T2 sequence (P11229 whole entry): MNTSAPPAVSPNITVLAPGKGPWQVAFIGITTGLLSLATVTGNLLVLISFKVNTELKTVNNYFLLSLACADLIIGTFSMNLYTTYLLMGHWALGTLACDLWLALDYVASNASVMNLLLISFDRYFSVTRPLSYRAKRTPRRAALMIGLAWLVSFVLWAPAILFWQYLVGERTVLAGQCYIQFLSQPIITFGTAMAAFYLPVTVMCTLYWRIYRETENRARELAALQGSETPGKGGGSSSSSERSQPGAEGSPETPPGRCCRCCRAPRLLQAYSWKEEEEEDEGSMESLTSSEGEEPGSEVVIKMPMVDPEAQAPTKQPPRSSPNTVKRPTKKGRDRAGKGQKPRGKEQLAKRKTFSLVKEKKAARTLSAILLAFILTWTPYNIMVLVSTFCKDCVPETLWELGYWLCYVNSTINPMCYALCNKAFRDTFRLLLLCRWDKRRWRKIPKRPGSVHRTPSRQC

[3] = biological target: T3, Alpha-2A adrenergic receptor (Homo sapiens, UniProt P08913); experiment: Displacement of [3H] RX821002 from alpha2A adrenergic receptor (unknown origin)
T3 sequence (P08913 whole entry): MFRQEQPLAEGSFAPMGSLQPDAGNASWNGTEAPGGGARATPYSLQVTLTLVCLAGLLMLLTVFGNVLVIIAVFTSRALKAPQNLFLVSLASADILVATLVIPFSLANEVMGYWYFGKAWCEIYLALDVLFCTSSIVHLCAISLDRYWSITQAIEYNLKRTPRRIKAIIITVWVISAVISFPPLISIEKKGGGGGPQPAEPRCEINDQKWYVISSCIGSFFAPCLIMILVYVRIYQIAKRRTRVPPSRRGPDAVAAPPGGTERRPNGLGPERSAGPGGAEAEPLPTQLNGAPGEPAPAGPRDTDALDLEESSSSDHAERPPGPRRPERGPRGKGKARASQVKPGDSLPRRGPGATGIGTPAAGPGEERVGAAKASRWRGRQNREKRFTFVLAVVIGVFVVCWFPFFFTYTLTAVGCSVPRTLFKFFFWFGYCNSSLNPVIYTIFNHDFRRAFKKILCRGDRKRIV

[4] = biological target: Delta-type opioid receptor (Homo sapiens, UniProt P41143); experiment: Displacement of [3H] diprenorphine from delta opioid receptor (unknown origin)
Chain of Delta-type opioid receptor (P41143 whole entry): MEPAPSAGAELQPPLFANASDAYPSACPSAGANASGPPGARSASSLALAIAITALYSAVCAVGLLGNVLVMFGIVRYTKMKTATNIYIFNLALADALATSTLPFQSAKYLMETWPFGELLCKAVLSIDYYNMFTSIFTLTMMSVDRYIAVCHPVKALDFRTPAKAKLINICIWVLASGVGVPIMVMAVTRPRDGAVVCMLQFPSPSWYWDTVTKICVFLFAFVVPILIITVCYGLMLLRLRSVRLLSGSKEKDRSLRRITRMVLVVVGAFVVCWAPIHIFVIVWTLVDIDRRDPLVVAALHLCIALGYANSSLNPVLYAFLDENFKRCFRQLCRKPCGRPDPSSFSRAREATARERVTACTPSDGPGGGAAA

[5] = biological target: T4, Alpha-1A adrenergic receptor (Homo sapiens) (UniProt P35348); experiment: Antagonist activity at human alpha1A adrenergic receptor expressed in HEK293T cells assessed as accumulation of inositol monophosphate using d2-labelled IP1 conjugate incubated for 60 mins by HTRF assay; type: functional, cell-based
T4 sequence (whole entry): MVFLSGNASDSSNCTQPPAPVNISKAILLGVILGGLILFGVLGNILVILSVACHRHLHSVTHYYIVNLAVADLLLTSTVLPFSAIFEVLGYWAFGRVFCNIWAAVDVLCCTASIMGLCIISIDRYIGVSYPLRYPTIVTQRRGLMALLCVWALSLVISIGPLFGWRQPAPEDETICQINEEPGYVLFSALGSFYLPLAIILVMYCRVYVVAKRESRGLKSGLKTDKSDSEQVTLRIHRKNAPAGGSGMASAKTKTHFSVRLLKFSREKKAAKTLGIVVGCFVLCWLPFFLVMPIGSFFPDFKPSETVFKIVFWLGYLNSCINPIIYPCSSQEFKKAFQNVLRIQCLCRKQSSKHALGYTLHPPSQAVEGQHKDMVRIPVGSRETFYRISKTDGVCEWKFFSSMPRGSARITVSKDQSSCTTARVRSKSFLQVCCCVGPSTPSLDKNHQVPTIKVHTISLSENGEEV

D(2) dopamine receptor [6] = biological target: T5, D(2) dopamine receptor (Homo sapiens, UniProt P14416); experiment: Displacement of [3H] Spiperone from human D2L receptor expressed in CHO cells by competitive radioligand binding assay; type: cell-based
T5 sequence (P14416 whole entry): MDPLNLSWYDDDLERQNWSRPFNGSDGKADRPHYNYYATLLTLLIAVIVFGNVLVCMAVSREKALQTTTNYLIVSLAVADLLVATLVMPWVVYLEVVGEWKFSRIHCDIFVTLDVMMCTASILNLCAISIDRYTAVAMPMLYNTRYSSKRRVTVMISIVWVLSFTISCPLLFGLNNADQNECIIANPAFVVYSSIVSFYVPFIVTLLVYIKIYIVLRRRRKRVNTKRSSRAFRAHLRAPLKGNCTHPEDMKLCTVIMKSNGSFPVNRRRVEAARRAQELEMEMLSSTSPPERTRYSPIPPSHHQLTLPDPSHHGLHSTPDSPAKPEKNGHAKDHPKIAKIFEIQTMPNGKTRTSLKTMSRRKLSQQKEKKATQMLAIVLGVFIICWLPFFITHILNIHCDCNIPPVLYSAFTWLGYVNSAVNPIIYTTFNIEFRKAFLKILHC

[7] = Drug metabolism in Sprague-Dawley rat liver microsomes assessed as unchanged remaining parent compound at 20 uM measured after 120 mins in presence of NADPH by LC-ESI-MS analysis; type: ADME, Microsome; conditions: read-out: Drug metabolism
[8] = biological target: Beta-1 adrenergic receptor (Homo sapiens, UniProt P08588); experiment: Displacement of [3H] CGP12177 from beta1 adrenergic receptor (unknown origin)
Chain of Beta-1 adrenergic receptor (P08588 whole entry): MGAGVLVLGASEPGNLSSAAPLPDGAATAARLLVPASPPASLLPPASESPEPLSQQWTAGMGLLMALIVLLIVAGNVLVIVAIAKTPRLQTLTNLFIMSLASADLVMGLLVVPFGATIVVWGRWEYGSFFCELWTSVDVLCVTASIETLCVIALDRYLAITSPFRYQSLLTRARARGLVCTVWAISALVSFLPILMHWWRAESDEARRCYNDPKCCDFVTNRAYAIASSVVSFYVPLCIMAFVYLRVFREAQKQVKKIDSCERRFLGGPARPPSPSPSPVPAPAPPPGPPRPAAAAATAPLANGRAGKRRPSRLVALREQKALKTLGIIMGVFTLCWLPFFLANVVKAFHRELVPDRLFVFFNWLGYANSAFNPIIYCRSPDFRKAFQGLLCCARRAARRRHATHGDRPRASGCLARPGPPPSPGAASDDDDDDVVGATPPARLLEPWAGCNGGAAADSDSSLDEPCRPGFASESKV

Mu-type opioid receptor = Mu-type opioid receptor (Homo sapiens, UniProt P35372); experiment: Displacement of [3H] diprenorphine from mu opioid receptor (unknown origin); outline: as §1
Chain of Mu-type opioid receptor (P35372 whole entry): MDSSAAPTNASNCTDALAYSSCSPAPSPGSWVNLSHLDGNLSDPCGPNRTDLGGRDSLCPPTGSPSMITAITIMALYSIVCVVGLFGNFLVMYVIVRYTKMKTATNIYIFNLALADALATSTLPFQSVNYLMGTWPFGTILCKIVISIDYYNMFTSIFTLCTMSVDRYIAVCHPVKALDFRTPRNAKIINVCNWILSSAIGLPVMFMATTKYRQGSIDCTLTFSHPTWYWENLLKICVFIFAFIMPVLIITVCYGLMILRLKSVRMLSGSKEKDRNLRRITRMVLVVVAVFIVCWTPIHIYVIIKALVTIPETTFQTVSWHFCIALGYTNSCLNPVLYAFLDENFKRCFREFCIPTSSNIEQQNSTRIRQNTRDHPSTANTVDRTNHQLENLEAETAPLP

[9] = biological target: Beta-2 adrenergic receptor (Homo sapiens, UniProt P07550); experiment: Displacement of [3H] CGP12177 from beta2 adrenergic receptor (unknown origin)
Chain of Beta-2 adrenergic receptor (P07550 whole entry): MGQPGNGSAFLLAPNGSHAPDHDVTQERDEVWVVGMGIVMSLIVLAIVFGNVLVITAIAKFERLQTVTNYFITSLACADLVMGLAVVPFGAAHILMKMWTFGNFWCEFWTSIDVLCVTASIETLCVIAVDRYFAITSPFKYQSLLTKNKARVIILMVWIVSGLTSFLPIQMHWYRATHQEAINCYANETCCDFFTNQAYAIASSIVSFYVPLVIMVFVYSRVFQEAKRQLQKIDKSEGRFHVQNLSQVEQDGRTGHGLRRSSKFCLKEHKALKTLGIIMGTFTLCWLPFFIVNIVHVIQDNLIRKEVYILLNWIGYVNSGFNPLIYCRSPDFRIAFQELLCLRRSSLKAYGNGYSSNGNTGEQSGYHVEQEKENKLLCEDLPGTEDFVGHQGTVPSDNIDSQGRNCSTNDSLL

[10] = biological target: T6, Alpha-1A adrenergic receptor (Homo sapiens, UniProt P35348); experiment: Displacement of [3H] prazosin from alpha1A adrenergic receptor (unknown origin)
T6 sequence (P35348 whole entry): T4 sequence (whole entry)

D(1A) dopamine receptor = D(1A) dopamine receptor (Homo sapiens, UniProt P21728); experiment: Displacement of [3H] SCH23390 from D1 receptor (unknown origin)
Chain of D(1A) dopamine receptor (P21728 whole entry): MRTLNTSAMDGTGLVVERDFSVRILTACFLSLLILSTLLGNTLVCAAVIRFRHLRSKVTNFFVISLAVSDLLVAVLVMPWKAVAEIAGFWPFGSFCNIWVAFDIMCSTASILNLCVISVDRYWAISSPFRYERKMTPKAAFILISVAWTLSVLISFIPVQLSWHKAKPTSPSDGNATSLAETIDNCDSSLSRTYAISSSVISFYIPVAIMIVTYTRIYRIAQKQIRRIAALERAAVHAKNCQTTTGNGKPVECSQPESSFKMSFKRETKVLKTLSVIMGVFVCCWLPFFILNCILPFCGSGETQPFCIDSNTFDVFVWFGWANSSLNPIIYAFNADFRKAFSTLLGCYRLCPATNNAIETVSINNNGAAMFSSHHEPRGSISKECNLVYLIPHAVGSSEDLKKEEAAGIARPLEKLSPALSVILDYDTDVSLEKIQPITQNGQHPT

[11] = biological target: 5-hydroxytryptamine receptor 2A (Homo sapiens, UniProt P28223); experiment: Displacement of [3H] Ketanserin from 5HT2A receptor (unknown origin)
Chain of 5-hydroxytryptamine receptor 2A (P28223 whole entry): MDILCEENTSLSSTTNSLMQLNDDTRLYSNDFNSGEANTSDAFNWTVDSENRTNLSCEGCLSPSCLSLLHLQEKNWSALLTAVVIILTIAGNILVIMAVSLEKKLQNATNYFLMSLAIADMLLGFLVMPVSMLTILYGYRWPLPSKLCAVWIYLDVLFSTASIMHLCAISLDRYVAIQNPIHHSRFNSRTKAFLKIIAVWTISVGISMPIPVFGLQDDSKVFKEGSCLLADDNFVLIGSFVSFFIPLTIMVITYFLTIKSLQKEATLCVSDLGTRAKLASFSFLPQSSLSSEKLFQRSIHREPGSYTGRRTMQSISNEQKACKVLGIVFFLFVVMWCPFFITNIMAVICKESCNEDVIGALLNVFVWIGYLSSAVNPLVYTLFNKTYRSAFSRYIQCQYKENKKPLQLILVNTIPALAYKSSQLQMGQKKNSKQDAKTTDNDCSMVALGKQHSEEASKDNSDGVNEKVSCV

[12] = biological target: T7, Muscarinic acetylcholine receptor M2 (Homo sapiens, UniProt P08172); experiment: Displacement of [3H] NMS from muscarinic M2 receptor (unknown origin); outline: as §1
T7 sequence (P08172 whole entry): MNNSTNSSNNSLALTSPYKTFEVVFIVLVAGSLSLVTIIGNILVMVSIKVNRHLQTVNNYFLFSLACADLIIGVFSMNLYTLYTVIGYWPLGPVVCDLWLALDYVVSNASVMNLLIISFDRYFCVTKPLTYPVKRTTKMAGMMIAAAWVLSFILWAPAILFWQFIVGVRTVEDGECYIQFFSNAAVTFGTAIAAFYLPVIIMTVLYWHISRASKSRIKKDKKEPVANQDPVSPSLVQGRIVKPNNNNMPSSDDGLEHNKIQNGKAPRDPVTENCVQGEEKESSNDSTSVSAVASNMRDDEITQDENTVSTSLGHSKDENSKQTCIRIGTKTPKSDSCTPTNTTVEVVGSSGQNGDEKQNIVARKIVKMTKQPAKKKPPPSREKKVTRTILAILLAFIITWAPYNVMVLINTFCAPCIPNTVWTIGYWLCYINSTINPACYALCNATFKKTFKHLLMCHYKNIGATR

D(2) dopamine receptor [13] = biological target: T5, D(2) dopamine receptor; experiment: Displacement of [3H] Spiperone from human D2S receptor expressed in CHO cells by competitive radioligand binding assay; type: cell-based
[14] = biological target: Muscarinic acetylcholine receptor M3 (Homo sapiens, UniProt P20309); experiment: Displacement of [3H] NMS from muscarinic M3 receptor (unknown origin); outline: as §1
Chain of Muscarinic acetylcholine receptor M3 (P20309 whole entry): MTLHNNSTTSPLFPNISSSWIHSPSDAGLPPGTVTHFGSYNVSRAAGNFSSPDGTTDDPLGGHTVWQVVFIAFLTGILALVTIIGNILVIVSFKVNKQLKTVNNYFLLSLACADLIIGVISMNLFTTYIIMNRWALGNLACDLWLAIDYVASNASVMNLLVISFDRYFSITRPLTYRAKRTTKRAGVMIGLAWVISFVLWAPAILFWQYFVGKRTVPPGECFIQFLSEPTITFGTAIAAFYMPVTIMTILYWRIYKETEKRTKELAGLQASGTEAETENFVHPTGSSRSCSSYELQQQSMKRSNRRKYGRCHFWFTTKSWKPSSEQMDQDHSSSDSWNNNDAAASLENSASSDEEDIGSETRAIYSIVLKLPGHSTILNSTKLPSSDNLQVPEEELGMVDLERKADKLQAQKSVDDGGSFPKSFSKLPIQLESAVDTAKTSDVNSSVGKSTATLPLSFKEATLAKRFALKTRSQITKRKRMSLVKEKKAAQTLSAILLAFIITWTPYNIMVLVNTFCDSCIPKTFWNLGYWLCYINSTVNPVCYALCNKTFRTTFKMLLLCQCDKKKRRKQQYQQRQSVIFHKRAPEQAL

[15] = Drug metabolism in Sprague-Dawley rat liver microsomes assessed as metabolite formation at 20 uM measured after 120 mins in presence of NADPH by LC-ESI-MS analysis; type: ADME, Microsome; conditions: 2 h
[16] = biological target: Kappa-type opioid receptor (Homo sapiens, UniProt P41145); experiment: Displacement of [3H] diprenorphine from kappa opioid receptor (unknown origin); outline: as §1
Chain of Kappa-type opioid receptor (P41145 whole entry): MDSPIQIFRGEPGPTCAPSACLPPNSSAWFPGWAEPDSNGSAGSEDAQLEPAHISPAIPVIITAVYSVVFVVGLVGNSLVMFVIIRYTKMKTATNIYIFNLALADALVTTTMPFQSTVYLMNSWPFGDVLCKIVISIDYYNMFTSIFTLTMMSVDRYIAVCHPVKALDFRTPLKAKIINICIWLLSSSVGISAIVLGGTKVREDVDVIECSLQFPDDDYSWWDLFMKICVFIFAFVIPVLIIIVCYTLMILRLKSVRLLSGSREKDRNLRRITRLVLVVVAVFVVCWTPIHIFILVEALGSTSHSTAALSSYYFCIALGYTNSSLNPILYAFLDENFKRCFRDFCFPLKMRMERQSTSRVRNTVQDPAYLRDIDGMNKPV

Homo sapiens [17] = species on record: Homo sapiens; experiment: Selectivity index, ratio of Ki for displacement of [3H] Spiperone from human D3 receptor expressed in CHO cells to Ki for displacement of [3H] Spiperone from human D4.4 receptor expressed in CHO cells; type: cell-based
Outline: (§2)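 Competition binding against [3H]spiperone on membranes of CHO cells stably expressing cloned human D2L, D2S, D3 or D4.4 receptors. Ki from monophasic curve fits; mean ± SEM of three to seven experiments, each in triplicate. Selectivity calculated as Ki(D2L, D2S or D3) divided by Ki(D4.4).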

D(4) dopamine receptor [18] = biological target: T8, D(4) dopamine receptor (Homo sapiens, UniProt P21917); experiment: Antagonist activity at […] D4 receptor (unknown origin) expressed in HEK293 cells co-expressing beta-arrestin2 assessed as inhibition of quinpirole-induced beta-arrestin2 recruitment preincubated for 30 mins followed by quinpirole addition and further incubated for 6 hrs by Path-Hunter assay; type: cell-based
T8 sequence (P21917 whole entry): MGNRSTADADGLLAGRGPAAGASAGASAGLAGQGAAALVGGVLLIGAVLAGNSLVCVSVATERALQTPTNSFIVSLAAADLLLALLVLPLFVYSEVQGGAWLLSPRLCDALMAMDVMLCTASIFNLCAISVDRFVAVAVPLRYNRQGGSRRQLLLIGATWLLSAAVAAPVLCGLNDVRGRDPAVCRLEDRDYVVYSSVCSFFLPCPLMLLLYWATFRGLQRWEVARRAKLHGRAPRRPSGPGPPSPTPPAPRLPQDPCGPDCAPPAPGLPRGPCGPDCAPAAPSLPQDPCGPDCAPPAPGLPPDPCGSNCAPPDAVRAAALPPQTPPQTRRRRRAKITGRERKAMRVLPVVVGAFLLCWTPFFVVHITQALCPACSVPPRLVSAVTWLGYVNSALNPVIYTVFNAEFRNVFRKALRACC

Homo sapiens [19] = species on record: Homo sapiens; experiment: Selectivity index, ratio of Ki for displacement of [3H] Spiperone from human D2S receptor expressed in CHO cells to Ki for displacement of [3H] Spiperone from human D4.4 receptor expressed in CHO cells; type: cell-based; outline: as §2
D(4) dopamine receptor [20] = biological target: T8, D(4) dopamine receptor; type: cell-based, HEK293
Homo sapiens [21] = species on record: Homo sapiens; experiment: Selectivity index, ratio of Ki for displacement of [3H] Spiperone from human D2L receptor expressed in CHO cells to Ki for displacement of [3H] Spiperone from human D4.4 receptor expressed in CHO cells; type: cell-based; outline: as §2
D(4) dopamine receptor [22] = biological target: T8, D(4) dopamine receptor; experiment: Displacement of [3H] Spiperone from human D4.4 receptor expressed in CHO cells by competitive radioligand binding assay; type: cell-based
D(4) dopamine receptor [23] = biological target: T8, D(4) dopamine receptor; experiment: Agonist activity at human D4 receptor expressed in HEK293T cells co-expressing G-alphaqi assessed as accumulation of inositol monophosphate using d2-labelled IP1 conjugate incubated for 90 mins by HTRF assay; type: functional, cell-based

- Ki [1]: 17 nM
- Ki (D(1B) dopamine receptor): 340 nM
- Ki (D(3) dopamine receptor): 170 nM
- Ki [2]: 25 µM
- Ki [3]: 400 nM
- Ki [4]: 10 µM
- Activity [5]: inactive
- Ki (D(2) dopamine receptor [6]): 77 nM
- remaining at 2 h, 20 µM [7]: 10%
- Ki [8]: 13 µM
- Ki (Mu-type opioid receptor): 2000 nM
- Ki [9]: 1800 nM
- Ki [10]: 1.7 nM
- Ki (D(1A) dopamine receptor): 200 nM
- Ki [11]: 65 nM
- Ki [12]: 14 µM
- Ki (D(2) dopamine receptor [13]): 73 nM
- Ki [14]: 25 µM
- Drug metabolism [15]: Metabolite_Detected
- Ki [16]: 3.9 µM
SMILES: COc1ccccc1N1CCN(CCCNC(=O)NN(Cc2ccccc2)c2ccccc2)CC1

- Ki (D(3) dopamine receptor): 25 nM
- Ki (D(2) dopamine receptor [6]): 6.6 nM
- IC50 (D(4) dopamine receptor [18]): 49 nM
- EC50 (D(4) dopamine receptor [20]): 340 nM
- Ki (D(4) dopamine receptor [22]): 0.55 nM
- Ki (D(2) dopamine receptor [13]): 4.3 nM
- EC50 (D(4) dopamine receptor [23]): 1.8 nM
SMILES: COc1ccccc1N1CCN(CCCNC(=O)NN(Cc2ccccc2)c2ccc(F)cc2)CC1
- Ratio Ki (Homo sapiens [17]): 45
- Ratio Ki (Homo sapiens [19]): 7.8
- Ratio Ki (Homo sapiens [21]): 12
